Experimental data as given in ChEMBL document CHEMBL1155945, “Discovery of 2-chloro-N-(4-methoxyphenyl)-N-methylquinazolin-4-amine (EP128265, MPI-0441138) as a potent inducer of apoptosis with high in vivo activity” (J Med Chem, 2008).
Calls of active or inactive are those of the source. The rule behind the calls is not given here.

How the values were obtained:
T47D [1] = test: Induction of apoptosis in human T47D cells assessed as caspase 3 activation after 24 hrs; assay type: functional, cell-based
How it was run: (§1)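 A live-cell, high-throughput caspase-3 activator assay was used, with fluorescent caspase-3 substrates in intact cells. EC50 values for caspase activation are the mean ± SEM of three or more experiments.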

HCT-116 [2] = test: Induction of apoptosis in human HCT116 cells assessed as caspase 3 activation after 24 hrs; assay type: functional, cell-based; settings: HCT-116, 24 h; how it was run: as §1
T47D [3] = test: Growth inhibition of human T47D cells after 48 hrs by CellTiter-Glo assay; assay type: functional
How it was run: (§2)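 Cells were exposed continuously to the compound for 48 h at 37 °C. CellTiter-Glo reagent was then added and the samples mixed by agitation. After 10-15 min at room temperature, luminescence was read. GI50 was taken as 50% inhibition of cell proliferation. Values are the mean ± SEM of three experiments.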

HCT-116 [4] = test: Growth inhibition of human HCT116 cells after 48 hrs by CellTiter-Glo assay; assay type: functional; settings: HCT-116, 48 h; how it was run: as §2
P388 [5] = test: Cytotoxicity against mouse P388 cells; assay type: functional, cell-based
How it was run: (§3)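 Cytotoxicity IC50 was measured in parental P388 cells and in the P388/ADR line, which overexpresses the ABC transporter Pgp-1 (MDR-1). Values are the mean ± SEM of three experiments.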

P388 [6] = test: Cytotoxicity against adriamycin-resistant mouse P388 cells expressing p-glycoprotein; assay type: functional, cell-based; how it was run: as §3
[7] = Inhibition of tubulin polymerization
[8] = Displacement of fluorescent labeled colchicine from tubulin at 50 uM
MX1 [9] = test: Antitumor activity in human MX1 cells xenografted crl:Nu/Nu-nuBR mouse assessed as tumor growth inhibition at 10 mg/kg, iv administered once weekly for 2 weeks; assay type: functional; settings: MX1, 336 h
Mus musculus [10] = test: Toxicity in human MX1 cells xenografted crl:Nu/Nu-nuBR mouse assessed as decrease in body weight at 10 mg/kg, iv administered once weekly for 2 weeks; assay type: organism-based; design: dose 10 mg/kg, route intravenous; scale not given: the % may be the effect or the level left; settings: in vivo, 336 h
[11] = Toxicity in human MX1 cells xenografted crl:Nu/Nu-nuBR mouse; assay type: organism-based; settings: in vivo
How it was run: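 MX-1 human breast tumour xenograft in mice; dosed intravenously once weekly at several dose levels […]. Tolerability was judged by maximum body weight decrease, alongside tumour growth measurement.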

[12] = Therapeutic index, ratio of MTD for human MX1 cells xenografted crl:Nu/Nu-nuBR mouse to tumor growth inhibition in human MX1 cells xenografted crl:Nu/Nu-nuBR mouse; settings: in vivo
MX1 [13] = test: Antitumor activity in human MX1 cells xenografted crl:Nu/Nu-nuBR mouse assessed as tumor growth inhibition at 2.5 mg/kg, iv administered once a day for 5 days for 2 weeks; assay type: functional
PC-3 = test: Antitumor activity in human PC3 cells xenografted crl:Nu/Nu-nuBR mouse assessed as tumor growth inhibition at 10 mg/kg, iv administered once weekly for 2 weeks; assay type: functional, organism-based; design: dose 10 mg/kg
Mus musculus [14] = test: AUC in C57BL/6 mouse brain at 2.5 mg/kg, iv; assay type: ADME, organism-based; design: dose 2.5 mg/kg, route intravenous; settings: in vivo
Mus musculus [15] = test: AUC in C57BL/6 mouse plasma at 2.5 mg/kg, iv; assay type: ADME, organism-based; design: dose 2.5 mg/kg, route intravenous; settings: in vivo

EC50 (T47D [1]) [nM] | EC50 (HCT-116 [2]) [nM] | Structure (SMILES) | other results
68 | 72 | CN(c1ccc(Cl)cc1)c1nc(Cl)nc2ccccc12 | –
– | – | COc1ccc(N(C)c2nc(NC/C=C(\C)CCC=C(C)C)nc3ccccc23)cc1 | GI50 (T47D [3]): 850 nM; GI50 (HCT-116 [4]): 350 nM
590 | 970 | COc1ccc(N(C)c2nc(Cl)nc3cc(OC)c(OC)cc23)cc1 | –
– | – | COc1ccc(N(C)c2nc(Cl)nc3ccccc23)cc1 | GI50 (T47D [3]): 1 nM; GI50 (HCT-116 [4]): 2 nM; IC50 (P388 [5]): 2.1 nM; IC50 (P388 [6]): 2.2 nM; IC50 [7]: < 400 nM; Activity [8]: Active; inhibition in vivo at 10 mg/kg (MX1 [9]): > 95%; Activity (Mus musculus [10]): < 10%; MTD [11]: 25 mg/kg; selectivity ratio [12]: 2.5; inhibition in vivo at 2.5 mg/kg (MX1 [13]): 90%; Activity (PC-3): Active; AUC (Mus musculus [14]): 20563 ng/mL; AUC (Mus musculus [15]): 669 ng/mL
– | – | CC[C@]1(O)C[C@@H]2CN(CCc3c([nH]c4ccccc34)[C@@](C(=O)OC)(c3cc4c(cc3OC)N(C)[C@H]3[C@@](O)(C(=O)OC)[C@H](OC(C)=O)[C@]5(CC)C=CCN6CC[C@]43[C@@H]65)C2)C1 [VINBLASTINE] | IC50 (P388 [5]): 0.6 nM; IC50 (P388 [6]): 27 nM
6 | 8 | COc1ccc(N(C)c2ncnc3ccccc23)cc1 | –
> 10000 | > 10000 | CN(c1ccc(Oc2ccccc2)cc1)c1nc(Cl)nc2ccccc12 | –
15 | 21 | Cc1ccc(N(C)c2nc(Cl)nc3ccccc23)cc1 | –
– | – | CC(=O)O[C@@]12CO[C@@H]1C[C@H](O)[C@@]1(C)C(=O)[C@H](O)C3=C(C)[C@@H](OC(=O)[C@H](O)[C@@H](NC(=O)OC(C)(C)C)c4ccccc4)C[C@@](O)([C@@H](OC(=O)c4ccccc4)[C@H]21)C3(C)C [DOCETAXEL] | IC50 (P388 [5]): 2 nM; IC50 (P388 [6]): 277 nM
85 | 120 | CN(c1ccc(O)cc1)c1nc(Cl)nc2ccccc12 | –
> 10000 | > 10000 | COc1ccc(Oc2ncnc3ccccc23)cc1 | –
25 | 31 | COc1cccc(N(C)c2nc(Cl)nc3ccccc23)c1 | –
4440 | > 10000 | COc1ccccc1N(C)c1nc(Cl)nc2ccccc12 | –
> 10000 | > 10000 | COc1ccc(Nc2nc(Cl)nc3cc(OC)c(OC)cc23)cc1 | –
210 | 300 | CN(c1ccccc1)c1nc(Cl)nc2ccccc12 | –
300 | 350 | COc1ccc(N(C)c2nc(Cl)nc3cc(Cl)ccc23)cc1 | –
17 | 29 | COc1ccc(N(C)c2nc(Cl)nc3ccccc23)cn1 | GI50 (T47D [3]): 37 nM; GI50 (HCT-116 [4]): 40 nM
68 | 120 | COc1ccc(CN(C)c2nc(Cl)nc3ccccc23)cc1 | –
10 | 13 | COc1ccc(N(C)c2nc(Cl)nc3ccc(Cl)cc23)cc1 | –
680 | 1110 | COc1cccc(N(C)c2nc(Cl)nc3ccccc23)c1OC | –
– | – | COc1cc2c(c(OC)c1OC)-c1ccc(OC)c(=O)cc1[C@@H](NC(C)=O)CC2 [COLCHICINE] | IC50 [7]: 500 nM
5 | 5 | CCOc1ccc(N(C)c2nc(Cl)nc3ccccc23)cc1 | –
770 | 1400 | CN(c1ccc([N+](=O)[O-])cc1)c1nc(Cl)nc2ccccc12 | –
> 10000 | > 10000 | COc1ccc(Nc2nc(Cl)nc3ccccc23)cc1 | –
31 | 65 | CN(c1ccc2c(c1)OCO2)c1nc(Cl)nc2ccccc12 | –
39 | 49 | CCN(c1ccc(OC)cc1)c1nc(Cl)nc2ccccc12 | –
9 | 15 | COc1ccc(N(C)c2nc(Cl)nc3ccccc23)cc1OC | –
49 | 59 | CN(c1ccc(OC(F)(F)F)cc1)c1nc(Cl)nc2ccccc12 | –
